Screening data deposited in PubChem BioAssay by The Scripps Research Institute Molecular Screening Center.
Sampled rows, rich in hits. Any-hit rate of the full collection: about 2.5%.
ABHD4 inh – inhibits mouse alpha/beta hydrolase domain 4. Q8VD66. purified mABHD4, FP-Rh probe fluorescence polarization. inhibition, % at 8.92 µM. hit rate 0.54% among 370,000. AID 720543;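 active = inhibition exceeding the mean over every tested compound plus 3 SD, cut at about 30% in these data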;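 also: 0% = plate median of compound wells and 100% = S159A mutant with DMSO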
Target sequence (Q8VD66 whole entry, looked up, the tested form may be a part): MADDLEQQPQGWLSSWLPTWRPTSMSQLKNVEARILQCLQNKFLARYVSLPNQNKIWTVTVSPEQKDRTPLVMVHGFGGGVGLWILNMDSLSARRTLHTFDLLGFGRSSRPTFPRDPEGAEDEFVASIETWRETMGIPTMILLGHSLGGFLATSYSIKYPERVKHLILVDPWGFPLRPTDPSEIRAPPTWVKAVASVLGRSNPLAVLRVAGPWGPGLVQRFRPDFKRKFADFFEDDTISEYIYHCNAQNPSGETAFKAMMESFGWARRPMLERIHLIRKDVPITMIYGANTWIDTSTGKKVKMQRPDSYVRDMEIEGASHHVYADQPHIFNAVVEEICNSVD
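assay system = mABHD4 protein | compound dosing = single nominal dose of 8.92 µM, 0.89% DMSO final | read-out basis = percent inhibition of probe binding, normalized to plate controls | schedule = Enzyme–compound pre-incubation 45 min, then probe 60 min, both 25 °C | detection = fluorescence polarization, excitation 525 nm, emission 598 nm, BODIPY TMR filters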
PRMT1 inh – blocks human protein arginine methyltransferase 1; hit rate 1.3% among 370,000; recombinant PRMT1, activity-based probe fluorescence polarization; inhibition, % at 2.79 µM; Q99873;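 active = inhibition above about 21% made by adding two undisclosed values, limit read from the data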
TCR-CD3 inh – blocks the human TCR-CD3 interaction; TAMRA-labeled TCR probe fluorescence, biochemical; inhibition, % at 9.4 µM; hit rate 0.37% among 360,000; AID 651800; in the data active = inhibition above about 19%;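 also: recombinant mutant TCR 2C K166C tagged with TAMRA read by polarization; 0% = receptor in buffer alone and 100% = receptor with positive control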
SIAE primary – blocks human sialic acid acetylesterase; SIAE FP-Rh probe binding, fluorescence polarization; inhibition, % at 9.66 µM; hit rate 0.69% among 370,000; AID 1053197;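 active = inhibition above a cutoff: mean of compounds within the control limits plus 3 SD of those, cut at about 17% in these data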;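 also: 0% = plate median of compound wells and 100% = probe without SIAE protein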
HTRA1 inh – blocks human HTRA1 serine peptidase | inhibition, % at 5.96 µM | recombinant HTRA1, FP-rhodamine activity-based probe, fluorescence polarization | Q92743 | hit rate 0.5% among 340,000; in the data active = inhibition above about 36%;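 also: 0% = enzyme with DMSO and 100% = wells lacking enzyme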
PRMT1 confirm – PRMT1 (human) inhibition, FP confirmation | AID 687036 | recombinant His-PRMT1, activity-based probe fluorescence polarization | shares compounds with PRMT1 inh | inhibition, % at 2.79 µM | hit rate 42% among 3,300;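 active = mean inhibition across replicates above the hit cutoff derived for the earlier primary screen, cut at about 22% in these data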
An asterisk follows results filed as active; . = no result shown.

SMILES	ABHD4 inh	PRMT1 inh	TCR-CD3 inh	SIAE primary	HTRA1 inh	PRMT1 confirm
COc1ccc(C2OCCNC3C2C(=O)N(Cc2ccc(OC)cc2OC)C3Cc2ccccc2)cc1 (centres undefined)	4	5	.	4	.	.
O=C(NN1C(=O)C2C3C=CC(O3)C2C1=O)c1cccc(Br)c1 (centres undefined)	-4	40*	2	6	3	8
COCCCNC(=O)C[C@H]1C[C@@]2(C(=O)OC)C(=C[C@H](C(C)(C)C)O[C@@H]2C)N(Cc2cccc3ccccc23)C1=O	0	-6	.	-4	.	.
COc1ccc(NC(=O)C2CC(=O)n3cnnc3S2)cc1 (centres undefined)	3	74*	10	5	4	79*
O=C(NCCN1CCC(Cc2ccccc2)CC1)C1CCCN(S(=O)(=O)c2ccccc2)C1 (centres undefined)	7	2	.	-1	.	.
O=c1ccnc(SCn2nnc3ccccc3c2=O)[nH]1	-6	44*	-6	-1	-1	0
CCC(NS(=O)(=O)c1ccc(C)cc1)C(=O)N1CCN(c2ccccn2)CC1 (centres undefined)	1	-5	12	0	-1	.
Cc1ccc(C(=O)O)cc1NC(=S)NC(=O)C(c1ccccc1)c1ccccc1	-14	-3	2	-8	-30	.
COC(=O)[C@H](Cc1ccccc1)N(Cc1cn(Cc2ccccc2)nn1)S(=O)(=O)c1ccccc1Br	-9	2	.	-7	.	.
CC(C)CN(C(=O)CSc1nc(-c2ccccc2)cn1N)c1c(N)n(Cc2ccccc2)c(=O)[nH]c1=O	2	26*	2	10	-8	10
N=C1/C(=C\c2ccc(SCc3ccco3)o2)C(=O)N=C2SC=NN12	-119	51*	-13	-60	-108	12
O=C(O)CSc1nnc(-c2cccnc2)n1Cc1ccccc1	3	-1	-1	3	2	.
N#Cc1c(SCc2c(Cl)cccc2Cl)nc(N)[nH]c1=S	-12	43*	-2	3	-15	11
COc1ccc(CNC(=O)c2[nH]c(C(F)(F)F)nc2-c2ccccc2)cc1OC	1	-6	1	5	.	.
CC(C)c1[nH]nc2c1C(c1cccc(C(F)(F)F)c1)N(Cc1ccccc1)C2=O (centres undefined)	0	6	-12	4	.	.
COC(=O)c1ccc(-n2c(C)cc(C(=O)CSc3ccc(NC(C)=O)cc3)c2C)cc1	8	50*	-1	6	-16	30*
CC(C)n1ncc2c(C(=O)Nc3ccccc3SCC(N)=O)cc(C3CC3)nc21	-6	80*	-2	-4	-19	-3
Cc1oc(-c2ccccc2)cc1C(=O)NC(Cc1c[nH]c2ccccc12)C(=O)O (centres undefined)	-7	30*	-4	1	-9	4
CCN1CCN(C(=S)c2ccc(Br)cc2)CC1	2	36*	3	7	-32	35*
CC(C(=O)OCC(=O)c1ccc([N+](=O)[O-])cc1)N1C(=O)C2C3C=CC(C3)C2C1=O (centres undefined)	-7	28*	-8	1	11	4
O=C(NCc1ccccc1)N1CCC(c2nc3ccc(Cl)cc3[nH]2)CC1	1	-5	.	-2	.	.
O=C(NC(=S)NC1CCSC1=O)c1ccccc1Cl (centres undefined)	-5	26*	-1	6	2	1
Fc1ccc(-n2c(-c3ccc4ccccc4n3)n[nH]c2=S)cc1Cl	5	5	3	8	6	.
CCN1CCSc2ccc(C(=O)NCc3cccc(Br)c3)cc21	9	2	-4	15	-2	.
Cc1cc(/C=C(\C#N)c2nc3ccccc3[nH]2)c(C)n1C	-6	28*	-9	4	-4	19
SMILES	ABHD4 inh	PRMT1 inh	TCR-CD3 inh	SIAE primary	HTRA1 inh	PRMT1 confirm
CCC(C)(C)n1nnnc1C(c1ccc2ncccc2c1)N1CCN(c2nc3ccccc3s2)CC1 (centres undefined)	-4	-1	-4	-5	-44	.
COCc1ccc(O)c2ncccc12	5	2	0	-3	9	.
Cc1ccc(S(=O)(=O)Nc2ccccc2)cc1[N+](=O)[O-]	-2	-2	3	-4	1	.
O=C1CCC[C@H]2C[C@H](NCc3cccnc3)CC[C@]23CCCN13	1	-1	.	-1	.	.
COC(=O)[C@]12C[C@H](CC(=O)NCC34CC5CC(CC(C5)C3)C4)C(=O)N(Cc3ccc(Cl)cc3Cl)C1=C[C@H](C(C)C)O[C@@H]2C1CC1	-6	-8	.	-3	.	.
CC1(C)CC(N=C2C([N+](=O)[O-])=CC=C3C2=NC2(CCCCC2)N3O)CC(C)(C)N1	-2	0	5	7	23	.
CCOC(=O)c1c(-c2ccco2)csc1N	21	25*	8	3	1	6
CCOC(=O)C1=C(C)N=c2s/c(=C/c3cccc([N+](=O)[O-])c3O)c(=O)n2C1c1cc(OC)c(OC)c(OC)c1 (centres undefined)	21	44*	-3	3	0	40*
CCn1c(=O)c([N+](=O)[O-])c(Cl)c2ccccc21	.	.	.	.	10	.
O=C(CCNc1ccc(Br)cc1)c1cccc([N+](=O)[O-])c1	-3	28*	-3	2	0	23*
Cc1ccc(/C=C/C(=O)Nc2ccc([N+](=O)[O-])cc2)o1	0	42*	-2	-11	-17	4
Cc1oc(=O)c(NC(=O)c2ccccc2)cc1C(=O)c1ccccc1	0	56*	5	2	-2	11
NC1=NC(=O)CC(C(=O)NCCc2ccccc2)S1 (centres undefined)	2	30*	6	-5	0	3
CC(C)n1cc(/C=N/Nc2ccc(C(=O)O)cc2)c2ccccc21	17	26*	-4	9	10	4
O=C(O)c1cccc(-n2cccc2/C=C\[N+](=O)[O-])c1	15	36*	-3	-1	2	5
CC(=O)Nc1ccc(S(=O)(=O)NC(C)C(=O)NC(C)c2ccccc2)cc1 (centres undefined)	2	44*	5	-3	-3	55*
CCCCC(=O)N/N=C/c1ccc(-c2ccc([N+](=O)[O-])cc2)o1	0	-2	1	2	0	.
Cc1cccc(-n2c(C)c(-c3ccccc3)[nH]c2=S)c1	5	34*	1	8	-1	16
CC(C)N(Cc1cn(Cc2ccccc2)nn1)S(=O)(=O)c1ccccc1Br	-2	2	.	1	.	.
COc1ccc(S[C@]2(C(=O)N3CCN(c4ncccn4)CC3)CC(=O)N(C(=O)CCc3ccccc3)[C@@H]2c2ccc(OC)cc2)cc1	0	1	.	-2	.	.
COCCCNC(=O)C[C@H]1C[C@@]2(C(=O)OC)C(=C[C@H](C3CCCC3)O[C@@H]2C)N(CCc2ccc(OC)c(OC)c2)C1=O	1	1	.	-1	.	.
Cc1ccc(-c2cc(-c3ccc(Cl)cc3)c(C#N)c(N)n2)o1	5	42*	-5	-2	14	63*
CCCc1nc2ccc(Cl)cn2c1Cc1cccc(Cl)c1	-11	6	-6	4	.	.
COc1cccc(C(=O)N[C@H](C(=O)N2CCC[C@H]2C(=O)NCCc2ccccc2Cl)c2ccccc2)c1	-8	-2	6	2	.	.
O=C(NNC(=O)c1ccc2c(=O)n3c(nc2c1)CCC3)c1ccc(Cl)cc1	-4	-2	4	3	1	.
